From ChEMBL document CHEMBL3817796, “Discovery of Novel 15-Lipoxygenase Activators To Shift the Human Arachidonic Acid Metabolic Network toward Inflammation Resolution” (J Med Chem, 2016)
pKd: −log10 of the molar value. The source made the active and inactive calls. The calls are words filed in the database; no cut-off is given here.

Key:
[1] = molecular target: T1, Polyunsaturated fatty acid lipoxygenase ALOX15 (Homo sapiens, UniProt P16050); test: Activation of wild-type His6-tagged human 15-LOX expressed in Escherichia coli Rosetta DE3 assessed as 15-HpETE formation pre-incubated for 1 min before arachidonic acid substrate addition by cell free assay
T1 sequence (P16050 whole entry): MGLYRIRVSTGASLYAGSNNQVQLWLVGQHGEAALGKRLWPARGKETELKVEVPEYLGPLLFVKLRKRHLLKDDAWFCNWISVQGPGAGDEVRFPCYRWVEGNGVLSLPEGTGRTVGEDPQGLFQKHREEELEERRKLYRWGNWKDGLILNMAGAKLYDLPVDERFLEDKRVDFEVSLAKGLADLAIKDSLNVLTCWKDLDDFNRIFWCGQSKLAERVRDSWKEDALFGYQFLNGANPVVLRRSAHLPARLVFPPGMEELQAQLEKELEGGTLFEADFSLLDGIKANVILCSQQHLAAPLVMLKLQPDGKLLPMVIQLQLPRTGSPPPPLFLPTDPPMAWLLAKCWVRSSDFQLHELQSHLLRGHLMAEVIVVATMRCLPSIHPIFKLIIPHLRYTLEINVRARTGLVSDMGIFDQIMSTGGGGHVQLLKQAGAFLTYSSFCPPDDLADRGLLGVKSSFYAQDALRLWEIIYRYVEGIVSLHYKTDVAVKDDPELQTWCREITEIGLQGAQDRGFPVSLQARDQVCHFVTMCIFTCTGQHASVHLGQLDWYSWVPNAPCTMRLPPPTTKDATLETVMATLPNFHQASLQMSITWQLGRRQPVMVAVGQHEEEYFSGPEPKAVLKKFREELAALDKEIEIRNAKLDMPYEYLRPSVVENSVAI

[2] = molecular target: T2, Polyunsaturated fatty acid lipoxygenase ALOX15 (Homo sapiens) (UniProt P16050); test: Activation of 15-LOX in human whole blood assessed as reduction in LTB4 production at 100 uM pre-incubated for 20 mins before stimulation with LPS and A23187 for 120 mins in presence of 2 uM […] inhibitor Zileuton by LC-MS/MS method; type: tissue-based
T2 sequence (whole entry): T1 sequence (P16050 whole entry)
Method in brief: (§1)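 Human blood preincubated 20 min at 37 °C with DMSO vehicle or compound in DMSO. LPS added at 100 μg/mL for 24 h at 37 °C, then A23187 at 20 μg/mL final. Samples frozen in liquid nitrogen at time points, lysed by freeze–thaw, with PGB2 internal standard. Analysed by C18 LC-MRM MS, negative ion. Change = control-normalized concentration minus 1, ×100%; 120 min value from AUC.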

[3] = molecular target: T2, Polyunsaturated fatty acid lipoxygenase ALOX15 (Homo sapiens); test: Activation of 15-LOX in human whole blood assessed as increase in 15-HETE production at 100 uM pre-incubated for 20 mins before stimulation with LPS and A23187 for 120 mins in presence of 0.16 to 20 uM 5-LOX inhibitor Zileuton by LC-MS/MS method; type: tissue-based; method in brief: as §1
Blood = test: Reduction in TXB2 in production in human whole blood at 100 uM pre-incubated for 20 mins before stimulation with LPS and A23187 for 120 mins by LC-MS/MS method; type: functional; design: scale not given: the % may be the effect or the level left; method in brief: as §1
[4] = molecular target: T2, Polyunsaturated fatty acid lipoxygenase ALOX15 (Homo sapiens); test: Activation of 15-LOX in human PMN assessed as 12-HETE production at 6.2 to 40 uM pre-incubated for 15 mins before A23187, Ca2+ and Mg2+ stimulation for 1 hr by LC-MS method
Method in brief: (§2)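 PMNs preincubated 15 min at 37 °C with compound or vehicle, then stimulated 1 h at 37 °C with 10 μM A23187 plus 2 mM Ca2+ and 2 mM Mg2+. Reactions stopped with cold methanol. Eicosanoids quantified by LC-MS.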

[5] = molecular target: T2, Polyunsaturated fatty acid lipoxygenase ALOX15 (Homo sapiens); test: Activation of 15-LOX in human whole blood assessed as increase in 13-HODE production at 100 uM pre-incubated for 20 mins before stimulation with LPS and A23187 for 120 mins by LC-MS/MS method; type: tissue-based; method in brief: as §1
[6] = molecular target: T2, Polyunsaturated fatty acid lipoxygenase ALOX15 (Homo sapiens); test: Activation of 15-LOX in human whole blood assessed as increase in 15-HETE production at 100 uM pre-incubated for 20 mins before stimulation with LPS and A23187 for 120 mins by LC-MS/MS method; type: tissue-based; method in brief: as §1
[7] = molecular target: T2, Polyunsaturated fatty acid lipoxygenase ALOX15 (Homo sapiens); test: Activation of 15-LOX in human whole blood assessed as increase in 13-HODE production at 100 uM pre-incubated for 20 mins before stimulation with LPS and A23187 for 120 mins in presence of 2 uM […] inhibitor Zileuton by LC-MS/MS method; type: tissue-based; method in brief: as §1
[8] = molecular target: T1, Polyunsaturated fatty acid lipoxygenase ALOX15; test: Binding affinity to wild-type His6-tagged human 15-LOX expressed in Escherichia coli Rosetta DE3 by SPR assay
Method in brief: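 15-LOX amine-coupled to a CM5 chip at 800 RU, 25 °C, in PBS-P pH 7.4. Compound concentrations in 5% DMSO injected serially; regenerated by buffer washing. KD from Hill fit of response units.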

[9] = molecular target: T2, Polyunsaturated fatty acid lipoxygenase ALOX15 (Homo sapiens); test: Activation of 15-LOX in human PMN assessed as 5-HETE production at 6.2 to 40 uM pre-incubated for 15 mins before A23187, Ca2+ and Mg2+ stimulation for 1 hr by LC-MS method; method in brief: as §2
[10] = molecular target: T3, Cytosolic phospholipase A2 (Homo sapiens) (UniProt P47712); test: Inhibition of human cPLA2 assessed as reduction in hydrolysis of 7-hydroxycoumarinyl-gamma-linolenate or 2-oxo-2H-chromen-[…] (6Z,9Z,12Z)-octadeca-6,9,12-trienoate at 100 uM by fluorometry
T3 sequence (whole entry): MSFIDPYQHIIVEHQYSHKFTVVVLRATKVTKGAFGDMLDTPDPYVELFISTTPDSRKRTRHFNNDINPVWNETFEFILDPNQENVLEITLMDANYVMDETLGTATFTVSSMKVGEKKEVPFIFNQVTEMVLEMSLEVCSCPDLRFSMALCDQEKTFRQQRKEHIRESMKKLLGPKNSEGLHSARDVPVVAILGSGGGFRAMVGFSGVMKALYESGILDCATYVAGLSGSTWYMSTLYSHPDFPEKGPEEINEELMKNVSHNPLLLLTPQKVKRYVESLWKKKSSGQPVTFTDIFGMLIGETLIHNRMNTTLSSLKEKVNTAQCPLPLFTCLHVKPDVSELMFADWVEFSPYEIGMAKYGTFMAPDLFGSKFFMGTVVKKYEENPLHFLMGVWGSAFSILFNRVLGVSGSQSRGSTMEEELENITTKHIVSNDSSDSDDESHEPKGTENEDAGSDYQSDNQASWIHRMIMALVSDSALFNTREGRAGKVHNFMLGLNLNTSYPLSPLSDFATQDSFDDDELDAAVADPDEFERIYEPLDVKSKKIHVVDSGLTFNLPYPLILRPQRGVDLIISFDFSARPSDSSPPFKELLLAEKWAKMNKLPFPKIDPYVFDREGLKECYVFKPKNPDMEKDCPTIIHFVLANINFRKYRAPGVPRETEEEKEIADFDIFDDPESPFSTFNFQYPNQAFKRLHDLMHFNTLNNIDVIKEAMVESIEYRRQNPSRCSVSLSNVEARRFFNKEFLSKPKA
Method in brief: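 Purified human cPLA2 (1 μg/mL final) started the reaction with 7-hydroxycoumarinyl-γ-linolenate substrate. Fluorescence (ex 355/em 460 nm) recorded over 84 min. Compound handled as in the 15-LOX assay.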

AC50 [1]: 6.8 µM
Activity [2]: Active
Activity [3]: Active
Activity [4]: Active
Activity [5]: 95%
Activity [6]: 33%
Activity [7]: Active
pKd [8]: 5.41
Activity [9]: Active
inhibition [10]: 20%
Compound: CN1CCN(CC(=O)N2N=C3/C(=C/c4ccccc4)CCCC3C2c2ccccc2)CC1 (stereo unspecified)
Activity (Blood): 27%
